Consider 26 compounds from ChEMBL document CHEMBL1122761, “Beta 1-selective adrenoceptor antagonists. 3. 4-Azolyl-linked phenoxypropanolamines” (J Med Chem, 1984).

In general, ED50 refers to the dose that gives a 50% effect, or the effect in half of the subjects. Read a high ED50 as weaker potency. The term pKa denotes the pH at which an ionisable group is half protonated. A high value points to a group that holds its proton tightly.

Data set [1] addresses Adrenergic receptor beta (Rattus norvegicus) (UniProt P18090+P10608+P26255). As to the kind of experiment: Beta agonist activity against heart rate in rats. In kind it is functional, tissue-based. In short, it runs like this:
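Rats anesthetized with pentobarbitone sodium (75 mg/kg ip) and reserpinized 20-24 h earlier (5 mg/kg ip). Single iv doses into tail vein, up to 20 animals. Blood pressure and heart rate recorded; ED30 = dose giving 30 beats/min heart-rate rise, with 95% confidence limits from log dose-response linear regression.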

The target in data set [2] is Beta-1 adrenergic receptor (Rattus norvegicus) (UniProt P18090). As to the kind of experiment: Inhibition of isoprenaline induced tachycardia in anaesthetised rats. The data set is classed as functional. In short, it runs like this:
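Pentobarbitone-anesthetized rats (75 mg/kg ip), bilaterally vagotomized, tracheal cannula. Isoprenaline given via right femoral vein; carotid blood pressure and tachograph heart rate recorded. Test compound injected 5 min after isoprenaline, cumulative doses up to 2 mg/kg. ED50 (50% reduction of control isoprenaline response) with 95% confidence limits by linear regression of log dose-response.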

Data set [3] has as its target Beta-2 adrenergic receptor (Rattus norvegicus) (UniProt P10608). As to the kind of experiment: Beta-2 adrenergic receptor antagonism in rats anesthetized with pentobarbitone sodium (75 mg/kg ip).
Data set [4] can be described thus: Acid dissociation constant was determined. The data set is classed as ADME.
Data set [5] deals with Beta-2 adrenergic receptor (Rattus norvegicus) (UniProt P10608). As to the kind of experiment: Inhibition of isoprenaline induced […] response in anaesthetised rats.
Chain of Beta-2 adrenergic receptor (Rattus norvegicus) (P10608 whole entry, looked up): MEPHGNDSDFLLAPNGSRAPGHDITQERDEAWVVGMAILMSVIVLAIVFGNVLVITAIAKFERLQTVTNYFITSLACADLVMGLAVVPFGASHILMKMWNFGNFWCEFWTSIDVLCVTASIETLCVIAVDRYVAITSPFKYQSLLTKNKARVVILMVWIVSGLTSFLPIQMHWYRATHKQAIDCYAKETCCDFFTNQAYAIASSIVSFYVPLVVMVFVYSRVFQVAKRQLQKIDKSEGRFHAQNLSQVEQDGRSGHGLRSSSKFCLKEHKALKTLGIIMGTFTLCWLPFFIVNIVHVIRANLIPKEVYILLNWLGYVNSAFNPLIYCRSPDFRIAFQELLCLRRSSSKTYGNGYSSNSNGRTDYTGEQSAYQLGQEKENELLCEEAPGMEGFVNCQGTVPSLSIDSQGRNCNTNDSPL

Chain of Beta-1 adrenergic receptor (Rattus norvegicus) (P18090 whole entry, looked up): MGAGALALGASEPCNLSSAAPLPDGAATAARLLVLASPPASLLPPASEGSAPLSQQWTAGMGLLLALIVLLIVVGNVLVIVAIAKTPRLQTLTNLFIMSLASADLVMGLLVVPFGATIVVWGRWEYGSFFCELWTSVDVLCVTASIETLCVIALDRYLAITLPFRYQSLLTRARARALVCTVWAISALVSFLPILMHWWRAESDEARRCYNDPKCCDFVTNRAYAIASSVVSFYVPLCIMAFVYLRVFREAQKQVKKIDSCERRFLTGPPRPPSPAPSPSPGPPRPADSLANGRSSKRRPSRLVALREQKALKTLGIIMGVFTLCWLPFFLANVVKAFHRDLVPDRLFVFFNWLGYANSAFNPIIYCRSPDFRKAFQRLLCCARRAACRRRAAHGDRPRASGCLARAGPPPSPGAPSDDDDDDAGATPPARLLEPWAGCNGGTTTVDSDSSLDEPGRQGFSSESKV

In data set [1], `CC(C)NCC(O)COc1ccc(OCCn2nc3ccccc3n2)cc1` (centres undefined) came in with an ED30 above 1 mg/kg. Also, the 50% effective dose (ED50) in data set [2] turned out to be 0.05 mg/kg; in data set [3], 0.988 mg/kg.

For `CC(C)NCC(O)COc1ccc(OCn2ccnn2)cc1` (centres undefined), the pKa in data set [4] was found to be 1.25. This compound gave an ED30 in data set [1] of 0.05 mg/kg. The ED50 in data set [2] is 0.04 mg/kg; in data set [5], above 2 mg/kg.

Regarding `CC(C)NCC(O)COc1ccc(OCCn2cnc3ccccc32)cc1` (centres undefined), in data set [1], the ED30 is above 1 mg/kg. Also, the 50% effective dose (ED50) was 0.687 mg/kg in data set [2] and above 2 mg/kg in data set [3].

As to `CC(C)NCC(O)COc1ccc(OCCn2cncn2)cc1` (centres undefined), in data set [4], the pKa was determined as 3.2. For the same compound, the ED30 in data set [1] is above 1 mg/kg. Moreover, the results for the ED50 in data set [2] and in data set [3] were 0.17 mg/kg and above 2 mg/kg, respectively.

As for `CC(C)NCC(O)COc1ccc(OCCCn2cncn2)cc1` (centres undefined), in data set [1], the ED30 was above 1 mg/kg. The ED50 in data set [2] is 0.68 mg/kg; in data set [3], above 2 mg/kg.

In the case of `CC(C)NCC(O)COc1ccc(OCCn2ncc3ccccc32)cc1` (centres undefined), in data set [1], the ED30 is above 1 mg/kg. The figures for the ED50 in data set [2] and in data set [3] were 0.263 mg/kg and above 2 mg/kg, respectively.

The compound `CC(C)NCC(O)COc1ccc(OCCn2cc(-c3ccccc3)cn2)cc1` (centres undefined) gave an ED30 in data set [1] above 1 mg/kg. The ED50 was 0.16 mg/kg in data set [2] and above 2 mg/kg in data set [3].

Compound `CC(C)NCC(O)COc1ccc(Cn2cccn2)cc1` (centres undefined) displayed an ED30 in data set [1] above 1 mg/kg. Moreover, the ED50 in data set [2] is 0.598 mg/kg; in data set [3], above 2 mg/kg.

In data set [1], `CC(C)NCC(O)COc1ccc(SCn2cccn2)cc1` (centres undefined) registered an ED30 above 1 mg/kg. The ED50 is 0.327 mg/kg in data set [2] and above 2 mg/kg in data set [3].

`CC(C)(C)NCC(O)COc1ccc(OCCn2cccn2)cc1` (centres undefined) registered an ED30 in data set [1] of 0.154 mg/kg. The values for the ED50 in data set [2] and in data set [3] were 0.067 mg/kg and 1.04 mg/kg, respectively.

Take `CC(C)NCC(O)COc1ccc(SCCn2cccn2)cc1` (centres undefined): the ED30 in data set [1] is above 1 mg/kg. The ED50 is 0.128 mg/kg in data set [2] and above 2 mg/kg in data set [3].

On to `CC(C)NCC(O)COc1ccc(CCn2ccnc2)cc1` (centres undefined), for which, in data set [1], the ED30 is above 1 mg/kg. For the same compound, the ED50 was 0.186 mg/kg in data set [2] and above 1 mg/kg in data set [3].

For the compound `CC(C)NCC(O)COc1ccc(CCCn2cccn2)cc1` (centres undefined), the ED30 in data set [1] was above 1 mg/kg. Also, the ED50 in data set [2] was 0.783 mg/kg; in data set [3], above 2 mg/kg.

The compound `CC(C)NCC(O)COc1ccc(CCn2cccn2)cc1` (centres undefined) came in with a pKa in data set [4] of 2. The compound further returned an ED30 in data set [1] above 1 mg/kg. The figures for the ED50 in data set [2] and in data set [3] were 0.209 mg/kg and above 2 mg/kg, respectively.

On to `CC(C)NCC(O)COc1ccc(CCn2cncn2)cc1` (centres undefined), for which, in data set [4], the pKa turned out to be 3.2. Moreover, the ED30 in data set [1] was above 1 mg/kg. In addition, the ED50 is 0.233 mg/kg in data set [2] and above 2 mg/kg in data set [3].

Turning to `CC(C)NCC(O)COc1ccc(OCn2cccn2)cc1` (centres undefined), the pKa in data set [4] stood at 2. The compound further yielded an ED30 in data set [1] above 1 mg/kg. Moreover, the ED50 was 0.028 mg/kg in data set [2] and above 2 mg/kg in data set [5].

`CC(C)NCC(O)COc1ccc(OCCn2nc3c(n2)CCCC3)cc1` (centres undefined) returned an ED30 in data set [1] above 1 mg/kg. Besides, the ED50 in data set [2] is 0.057 mg/kg; in data set [3] it was above 2 mg/kg.

For the compound `CC(C)NCC(O)COc1ccc(OCCn2nccn2)cc1` (centres undefined), the pKa in data set [4] is below 1. The ED30 in data set [1] stood at 0.014 mg/kg. In addition, the ED50 in data set [2] is 0.014 mg/kg; in data set [3], above 2 mg/kg.

With `CC(C)NCC(O)COc1ccc(OCCn2cc(Cl)cn2)cc1` (centres undefined), in data set [4], the pKa was below 0.6. In addition, the ED30 in data set [1] is 0.194 mg/kg. Moreover, the ED50 in data set [2] was 0.024 mg/kg; in data set [3] it was 0.523 mg/kg.

As to `CC(C)NCC(O)COc1ccc(OCCn2ccnc2)cc1` (centres undefined), in data set [1], the ED30 is above 1 mg/kg. The values for the ED50 in data set [2] and in data set [3] were 0.97 mg/kg and above 2 mg/kg, respectively.

In data set [4], `CC(C)NCC(O)COc1ccc(OCCn2cccn2)cc1` (centres undefined) showed a pKa of 2. Moreover, in data set [1], the ED30 was above 1 mg/kg. The ED50 was 0.05 mg/kg in data set [2] and above 2 mg/kg in data set [3].

In turn, `CC(C)NCC(O)COc1ccc(OCCCn2cccn2)cc1` (centres undefined) registered an ED30 in data set [1] above 1 mg/kg. Moreover, the ED50 is 0.334 mg/kg in data set [2] and above 2 mg/kg in data set [3].

In turn, `CC(C)NCC(O)COc1ccc(Cn2ccnc2)cc1` (centres undefined) came in with a pKa in data set [4] of 7.2. The ED30 in data set [1] is above 1 mg/kg. The ED50 in data set [2] was 0.62 mg/kg; in data set [3] it was above 1 mg/kg.

Take `CC(C)NCC(O)COc1ccc(OCn2cc(Cl)cn2)cc1` (centres undefined): the pKa in data set [4] is below 0.6. The ED30 in data set [1] stood at 0.007 mg/kg. For the same compound, the ED50 in data set [2] is 0.004 mg/kg; in data set [5], 2.43 mg/kg.

The compound `CC(C)NCC(O)COc1ccc(OCn2nccn2)cc1` (centres undefined) returned a pKa in data set [4] below 1. The same compound came in with an ED30 in data set [1] of 0.019 mg/kg. Besides, the ED50 in data set [2] was 0.011 mg/kg; in data set [5], above 2 mg/kg.

The compound `CC(C)NCC(O)COc1ccc(OCCn2nnc3ccccc32)cc1` (centres undefined) gave an ED30 in data set [1] above 1 mg/kg. Further, the results for the ED50 in data set [2] and in data set [3] were 1.27 mg/kg and above 2 mg/kg, respectively.
